Screens (PubChem)
The list is not random: actives were taken first. Their share in the collection is about 1.5%.
hiPSC survival: increases survival of single human iPS cells | hiPSC single-cell survival, ATPlite luminescence; 100% = ROCK inhibitor wells, 0% = DMSO | survival enhancement, % at 20 µM | 0.044% of 360,000 active | AID 602274; in the data active = survival enhancement above about 18%;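 note: cells exposed to compounds for 16 hours before the ATP read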
CCR6 antagonist: CCR6 (human) receptor antagonism | P51684 | CHO-K1 CCR6 PathHunter beta-arrestin, luminescence, CCL20-stimulated | inhibition, % at 20 µM | 0.49% of 340,000 active | AID 493098;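 active = compounds whose inhibition of the agonist-driven luminescence signal at 20 µM reaches about 50%, limit read from the data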;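 note: cells stimulated with CCL20 at 14 nM final; plate controls were DMSO with CCL20 for no effect and DMSO without agonist for full effect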
EBI2 antag: blocks human EBI2 receptor beta-arrestin signaling; EBI2 beta-arrestin recruitment, luminescence, 7a,25-OHC stimulated; AID 651636; inhibition, % at 5 µM; P32249; 0.81% of 360,000 active; in the data active = inhibition above about 38%;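 note: enzyme fragment complementation signal reports receptor beta-arrestin coupling in cells; 0% = agonist plus DMSO wells and 100% = wells without agonist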
APJ antagonist: APJ receptor antagonism | inhibition, % at 20 µM | AID 2521 | P35414 | 0.32% of 330,000 active | CHO-K1 APJ beta-arrestin complementation, luminescence;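 active = inhibition above about 40% at 20 µM, limit read from the data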;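 note: cells challenged with 10 nM apelin-13 agonist together with compound; plate controls were apelin-13 plus DMSO wells for no effect and DMSO wells lacking apelin-13 for full effect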
Target sequence (P35414 whole entry, looked up): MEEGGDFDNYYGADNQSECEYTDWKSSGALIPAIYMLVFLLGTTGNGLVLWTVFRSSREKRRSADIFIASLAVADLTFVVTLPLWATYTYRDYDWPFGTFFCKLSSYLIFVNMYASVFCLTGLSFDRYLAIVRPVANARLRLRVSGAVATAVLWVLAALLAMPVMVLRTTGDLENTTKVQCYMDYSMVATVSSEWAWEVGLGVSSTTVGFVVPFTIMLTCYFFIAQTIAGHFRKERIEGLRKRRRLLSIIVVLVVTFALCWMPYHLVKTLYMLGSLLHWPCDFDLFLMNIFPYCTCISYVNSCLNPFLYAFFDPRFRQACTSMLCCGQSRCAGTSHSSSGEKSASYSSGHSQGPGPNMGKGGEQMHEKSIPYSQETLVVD
APJ agonist: APJ receptor agonism; P35414; CHO-K1 APJ PathHunter beta-arrestin, luminescence; 0% DMSO wells, 100% apelin; activation, % at 20 µM; 0.11% of 330,000 active; AID 2520;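 active = activation more than six SD over the plate average, tested at 20 µM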;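 note: 0% = DMSO alone and 100% = apelin-13 at 10 nM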
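assay system = CHO-K1 APJ beta-arrestin complementation cell line | input = cell density 1000 per well | dosing = compound 20 µM once, DMSO 1% | timing = compound 90 min 25 °C, reagent 1 h | measured by = luminescence from split beta-galactosidase complementation, Galacton Star/Emerald II substrate | read-out basis = APJ agonist activity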
CXCR6 block: blocks human CXCR6 beta-arrestin recruitment; O00574; CHO-K1 PathHunter CXCR6 beta-arrestin, luminescence; inhibition, % at 20 µM; 0.36% of 360,000 active; AID 602244; in the data active = inhibition above about 34%, passing the limit was not always enough;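 note: antagonist mode with CXCL16 agonist at 10 nM final; 0% = 10 nM CXCL16 with DMSO and 100% = unstimulated wells without agonist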
APJ antag conf: confirmation of human APJ apelin receptor antagonists | shares compounds with APJ antagonist | APJ beta-arrestin recruitment, luminescence, antagonist mode | inhibition, % at 20 µM | 66% of 950 active | AID 2766; in the data active = inhibition above about 50%
Numbers without * were called inactive; nt = no result shown.

SMILES	hiPSC survival	CCR6 antagonist	EBI2 antag	APJ antagonist	APJ agonist	CXCR6 block	APJ antag conf
CCN(CC)CCN(C(=O)c1ccc(C(=O)c2ccccc2)cc1)c1nc2ccc(OC)cc2s1	0	8	-3	51*	-7	12	41
O=C(COC(=O)c1ccc(F)cc1Cl)NC(=O)NC1CCCC1	0	11	-3	5	-6	9	nt
COC(=O)[C@]12CCCCC=C1N(Cc1cccc3ccccc13)C(=O)[C@H](CC(=O)NCC13CC4CC(CC(C4)C1)C3)C2	-1	nt	12	nt	nt	2	nt
O=C(c1ccc(F)cc1)N1CCN(Cc2ccccc2)CC1	1	-1	9	-1	-1	-4	nt
COc1cc(/C=C/c2ccc3cccc(O)c3n2)cc(Cl)c1OC	0	23	9	13	-9	5	nt
Oc1ccc2ccccc2c1N=Nc1ccccn1	-4	63*	29	75*	-13	41*	97*
COc1ccc(CN2C(=O)C(C)Nc3ncnc(N4CCN(c5ccccc5)CC4)c32)cc1 (stereo not drawn)	0	80*	33	68*	-12	68*	115*
N#Cc1c(N)n(CCCN2CCOCC2)c2nc3ccccc3nc12	6	1	-3	43*	-4	-6	23
O=C(CCCC(=O)N(CC(=O)NC1CCCCC1)c1ccccc1F)Nc1ccccn1	1	16	-10	11	-4	-3	nt
O=C/C(=C\Nc1ccc(S(=O)(=O)CCO)cc1)c1nc2cc(Cl)ccc2o1	0	44	4	105*	1	12	14
Cc1ccccc1Oc1ccc2c(c1)[C@@H]1C[C@H](N(C)C(=O)c3ccc(C#N)cc3)[C@H]([C@H](C)O)C(=O)N1CC2	-1	5	18	nt	nt	-6	nt
COc1cc(SC)ccc1C(=O)OCC(=O)NCC(C)C	0	2	-4	41*	-2	3	-3
O=C1OCC(CO)(CO)N=C1NNc1ccc(Cl)c(Cl)c1	-1	35	7	55*	-9	24	67*
Cc1cccc(N=C2C(=O)Nc3c(Cl)cccc32)c1	0	65*	17	63*	-16	30	136*
Cc1ccc(-c2c(C(=O)N/N=C/c3cccc(Cl)c3)nnn2-c2nonc2N)cc1	0	18	17	53*	-8	9	62*
COc1cc(OC)cc(C(=O)N[C@H](C(=O)OCC(=O)c2ccc(C)c([N+](=O)[O-])c2)C(C)C)c1	5	50*	7	48*	-14	18	51*
CCCCCCC(NC(=O)c1ccc(C)cc1)C(=O)O (stereo not drawn)	-2	11	-9	nt	nt	2	nt
CCN(c1ccccc1)S(=O)(=O)c1cccc(C(=O)Nc2cccc(C)n2)c1	-2	nt	16	nt	nt	6	nt
Cc1ccc(NC(=S)NNC(=O)c2ccc(N3CCOCC3)c([N+](=O)[O-])c2)cc1Cl	-3	31	3	42*	-7	35	63*
Cc1n[nH]c(C)c1S(=O)(=O)N1CCC(C(=O)N2CCn3c2nc2ccccc23)CC1	-1	73*	34	66*	-12	52*	100*
COc1cccc(NC(=O)CSc2nnc(-c3cc(C)[nH]n3)n2N)c1	0	5	10	42*	-2	-9	1
CC(C(=O)OCC(=O)c1cccc([N+](=O)[O-])c1)N1C(=O)C2C3C=CC(C3)C2C1=O (stereo not drawn)	0	51*	5	48*	-12	17	62*
O=C(Sc1cccc2cccnc12)c1ccccc1Br	0	nt	49*	52*	-5	35	85*
Cc1ccc(C(=O)N2CCC3(CC2)Oc2ccc(Cl)cc2C(=O)C32CC(c3cccnc3)=NO2)s1 (stereo not drawn)	4	4	0	11	-3	6	nt
CCCCNC(=O)C[C@@H]1C[C@@]2(C(=O)OC)CC(C)(C)CC=C2N(Cc2ccc3c(c2)OCO3)C1=O	nt	nt	11	nt	nt	nt	nt
SMILES	hiPSC survival	CCR6 antagonist	EBI2 antag	APJ antagonist	APJ agonist	CXCR6 block	APJ antag conf
Cc1cc(NC(=O)CSc2nc3cc(Cl)ccc3o2)no1	0	19	1	29	-1	12	nt
COc1cc2c(cc1OC)C1(CCCC1)CNC2c1cccc([N+](=O)[O-])c1 (stereo not drawn)	0	78*	40	47*	-9	63*	78*
CCN(c1ccc(NC(=O)COC(=O)c2ccc([N+](=O)[O-])o2)cc1)C(C)C	-3	-9	-13	-26	5	-14	nt
CCOc1ccc(NC(=O)C2CCC(CNc3c(N4CCCCC4)c(=O)c3=O)CC2)cc1 (stereo not drawn)	1	-1	-4	47*	-2	6	19
CC(C)CC1C(=O)N(Cc2cn(CCC3OCCO3)nn2)CCS(=O)(=O)N1Cc1ccc(-c2ccc(Cl)c(Cl)c2)cc1 (stereo not drawn)	-1	nt	16	nt	nt	-4	nt
Cc1ccc(C(=O)COC(=O)C(C)N2C(=O)C3C4CCC(C4)C3C2=O)cc1C (stereo not drawn)	0	12	-1	-6	-1	-1	nt
O=C(CSc1nc2c([nH]c3ccccc32)c(=O)n1-c1ccccc1)NCC1CCCO1 (stereo not drawn)	0	73*	33	64*	-21	53*	83*
c1ccc(Nc2nc(NCC3CCCO3)c3ccccc3n2)cc1 (stereo not drawn)	-2	-11	12	-52	1	-5	nt
CCc1ccc(S(=O)(=O)/N=C2\C=C(Nc3cccc(C(=O)O)c3)C(=O)c3ccccc32)cc1	0	45	-2	1	-2	18	nt
O=C(Cc1ccccn1)c1ccc(F)cc1	3	-6	-15	13	-6	-15	nt
O=C(Nc1nc(-c2ccccn2)cs1)c1cc(Cl)ccc1[N+](=O)[O-]	2	77*	40*	72*	-8	59*	97*
CCOC(=O)C1=C(COC(=O)CSc2ccc(C)cc2C)NC(=O)NC1C (stereo not drawn)	0	-4	-1	22	7	1	nt
Cc1ccc(C(=O)COC(=O)CNC(=O)Cc2ccccc2)cc1[N+](=O)[O-]	-1	68*	-2	45*	-10	26	62*
COc1cc(NS(=O)(=O)c2ccc(N/C=C(\C#N)c3nc4cc(Cl)ccc4o3)cc2)nc(OC)n1	2	24	2	41*	1	13	-2
O=[N+]([O-])c1ccc(N/N=C/c2c[nH]c3ccccc23)c(S(=O)(=O)Nc2ccc(Cl)cc2)c1	3	46	27	44*	-8	35	91*
COc1cc(/C=C2/SC(=S)N(C)C2=O)ccc1OC(=O)c1ccco1	-2	49	0	46*	-5	28	48
